TAAR1 antagonist: human TAAR1 antagonism | Q96RJ0 | CHO RD-HGA16 TAAR1, Fluo-8 calcium fluorescence, antagonist | inhibition, % at 3 µM | hit rate 1.5% among 360,000 | AID 624466;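 active = inhibition above a per-plate cutoff, the mean inhibition of test compounds on that plate plus 3 SD, cut at about 49% in these data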
Target sequence (Q96RJ0 whole entry, looked up): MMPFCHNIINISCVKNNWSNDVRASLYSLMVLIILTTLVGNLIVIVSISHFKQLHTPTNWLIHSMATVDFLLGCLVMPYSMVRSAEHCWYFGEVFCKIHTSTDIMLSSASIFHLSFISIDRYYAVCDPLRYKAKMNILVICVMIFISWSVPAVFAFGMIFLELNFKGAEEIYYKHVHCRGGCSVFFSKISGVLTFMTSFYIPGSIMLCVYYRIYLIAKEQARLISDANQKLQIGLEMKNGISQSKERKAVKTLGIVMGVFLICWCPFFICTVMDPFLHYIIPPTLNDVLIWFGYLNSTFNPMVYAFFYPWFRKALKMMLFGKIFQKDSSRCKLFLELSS
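Test system – hTAAR1-expressing CHO RD-HGA16 cells, Gα16-coupled · Reagent – β-PEA at EC80 concentration, post-compound challenge · Compound dosing – 3 µM, single point · Timing – 140 s kinetic read after compound, 140 s after agonist · Detection – Fluo-8 intracellular calcium dye fluorescence, real-time kinetic reads · Control set – DMSO and EC80 PEA controls · Repeats – n of 1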
OX1R antag-1: antagonists of human orexin 1 receptor (OX1R); inhibition, % at 6.6 µM; O43613; AID 485270; OX1R-expressing cells, FRET antagonist read-out; hit rate 1.8% among 330,000; in the data active = inhibition mostly above about 38%, no sharp cut-off; inactive = mostly below about 40%
Target sequence (O43613 whole entry, looked up): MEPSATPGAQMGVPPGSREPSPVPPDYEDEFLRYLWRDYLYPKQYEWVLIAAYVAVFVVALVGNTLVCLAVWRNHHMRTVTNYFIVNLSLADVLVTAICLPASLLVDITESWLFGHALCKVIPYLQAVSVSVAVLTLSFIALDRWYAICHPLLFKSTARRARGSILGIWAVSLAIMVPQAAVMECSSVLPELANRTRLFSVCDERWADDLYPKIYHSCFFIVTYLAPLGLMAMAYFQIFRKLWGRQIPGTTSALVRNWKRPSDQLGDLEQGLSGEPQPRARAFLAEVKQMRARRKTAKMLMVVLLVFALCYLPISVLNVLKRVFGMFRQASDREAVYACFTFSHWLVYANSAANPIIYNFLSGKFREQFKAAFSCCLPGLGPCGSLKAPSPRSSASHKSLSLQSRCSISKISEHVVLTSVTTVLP
GPR7 antagonist: blocks human GPR7 receptor signaling | inhibition, % at 4.4 µM | GPR7-expressing cells, fluorescence antagonist assay | P48145 | hit rate 1.1% among 290,000 | AID 1861; in the data active = inhibition above about 16%, passing the limit was not always enough;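 also: cells stimulated with the agonist NPW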
CHO parental Ca: signal in parental CHO cells, OX1R antagonist counter-screen; parental CHO-K1, ATP-induced calcium, Fluo-8 fluorescence; inhibition, % at 5.6 µM; hit rate 0.63% among 330,000;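 active = inhibition above that plate's mean sample inhibition plus 3 SD, cut at about 26% in these data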
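Test system: untransfected parental CHO cell line; also added: ATP stimulus; dosing: 5.6 µM, single dose; signal: calcium-sensitive Fluo-8 fluorescence; measure: percent inhibition of ATP-evoked calcium rise, normalized to controls; benchmarks: low control ATP plus DMSO, high control DMSO only; replication: one well per compound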
TAAR1 agonist: agonists of human TAAR1; activation, % at 3 µM; Q96RJ0; CHO RD-HGA16 TAAR1, Fluo-8 calcium fluorescence; vehicle wells 0%, saturating PEA agonist 100%; hit rate 0.99% among 360,000;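 active = activation above the mean activation of all test compounds in the run plus 3 SD, cut at about 38% in these data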
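System: CHO RD-HGA16 cells carrying human TAAR1 plus Gα16; Incubation: 17-24 h seeding, 75 min 37 °C dye, 30 min RT; Measured by: Fluo-8 fluorescence, 5 s baseline then 140 s kinetic read; Control set: DMSO and PEA EC100; Replication: single well for each compound.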
OX1R antag-2: human HCRTR1 antagonism; hit rate 0.43% among 330,000; CHO/OX1R cells, Fluo-8 calcium fluorescence, orexin A; inhibition, % at 5 µM; O43613;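 active = inhibition above its plate's threshold, mean inhibition of all tested compounds on the plate plus 3 SD, cut at about 37% in these data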
nonsel antag count: nonselective antagonist in TAAR1 antagonist counter-screen; shares compounds with TAAR1 antagonist; counterscreen cell line, calcium fluorescence, antagonist mode; inhibition, % at 3 µM; hit rate 77% among 2,400; in the data active = inhibition above about 22%;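 also: CHO-Ga16 host cells stimulated with ATP at an EC80 level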
TAAR1 ant conf: confirmation of human TAAR1 antagonists; inhibition, % at 3 µM; AID 651785; hit rate 40% among 2,400; TAAR1-expressing cells, fluorescence antagonist read-out; shares compounds with TAAR1 antagonist; in the data active = inhibition above about 49%;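 also: CHO-Ga16 host cells challenged with agonist PEA near its EC80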
Ga16 nonsel ag: nonselective Ga16 agonist in TAAR1 antagonist counter-screen | hit rate 18% among 2,400 | Ga16-expressing cells, calcium fluorescence, agonist counterscreen | shares compounds with TAAR1 antagonist | activation, % at 3 µM; in the data active = activation above about 12%
TAAR1 ag counter: counter-screen for human TAAR1 antagonists: TAAR1 agonists | shares compounds with TAAR1 antagonist | hTAAR1 cell line, fluorescence activation, agonist mode | activation, % at 3 µM | hit rate 2% among 2,400; in the data active = activation above about 37%;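 also: CHO cells stably expressing TAAR1 with calcium dye readout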
Each line names hits and unclear results; the compound was inactive in the other large screens (follow-up assays come after a bar, where shown). An excerpt weighted towards active compounds, which were near 4.6% of everything screened.

NS(=O)(=O)c1ccc(CCNC(=O)c2cc(-c3cccs3)nc3ccccc23)cc1	TAAR1 antagonist 65.3 (no result: OX1R antag-1, CHO parental Ca, OX1R antag-2) | nonsel antag count 35.0 | TAAR1 ant conf 56.7 | Ga16 nonsel ag 11.5 | TAAR1 ag counter inactive
O=C1c2ccccc2C(=O)N1CCC#Cc1ccc2cc(CCCO)oc(=O)c2c1	TAAR1 antagonist 69 (no result: GPR7 antagonist) | nonsel antag count 61 | TAAR1 ant conf 75 | Ga16 nonsel ag 24 | TAAR1 ag counter inactive
Cc1ccc(S(=O)(=O)N(C)CC(=O)OCC(=O)c2ccc3c(c2)NC(=O)CO3)cc1	TAAR1 antagonist 102 (no result: GPR7 antagonist) | nonsel antag count 26 | TAAR1 ant conf inactive | Ga16 nonsel ag inactive | TAAR1 ag counter inactive
COc1ccccc1N1CCN(C(=O)c2oc3ccc(F)cc3c2C)CC1	TAAR1 antagonist 53.5 | nonsel antag count 26.4 | TAAR1 ant conf 50.7 | Ga16 nonsel ag inactive | TAAR1 ag counter inactive
CCOC(=O)/C(C#N)=C(C)/C=C1\Sc2ccccc2N1CC	TAAR1 antagonist 56 | nonsel antag count 22 | TAAR1 ant conf inactive | Ga16 nonsel ag 18 | TAAR1 ag counter inactive
COc1ccc(/C=N/NC(=O)c2cc3c(ccc4ccccc43)o2)cc1OC	TAAR1 antagonist 53.0 (no result: OX1R antag-1, CHO parental Ca, OX1R antag-2) | nonsel antag count 27.9 | TAAR1 ant conf inactive | Ga16 nonsel ag inactive | TAAR1 ag counter inactive
Cc1cccc(C)c1NC(=O)C1(C)CSCC(=O)N1CCC(C)C (stereo not given)	none (no result: OX1R antag-1, GPR7 antagonist, CHO parental Ca, OX1R antag-2)
CCN(CC)C(=O)c1cccc(-c2csc(C(C)(O)c3cccc(OC)c3)n2)c1 (stereo not given)	TAAR1 antagonist 78 (no result: OX1R antag-1, GPR7 antagonist, CHO parental Ca, OX1R antag-2) | nonsel antag count 46 | TAAR1 ant conf 59 | Ga16 nonsel ag 15 | TAAR1 ag counter inactive
COc1ccc(C)cc1NC(=O)Cc1csc(NC(=O)Nc2ccccc2OC)n1	TAAR1 antagonist 72.6 (no result: OX1R antag-1, GPR7 antagonist, CHO parental Ca, OX1R antag-2) | nonsel antag count 26.9 | TAAR1 ant conf inactive | Ga16 nonsel ag inactive | TAAR1 ag counter inactive
COc1ccc(CNC(=O)C2CCN(S(=O)(=O)c3ccc4nc5c(c(C(=O)O)c4c3)CCCC5)CC2)cc1	none (no result: OX1R antag-1, GPR7 antagonist, CHO parental Ca, OX1R antag-2)
Cc1cccc(C)c1NC(=O)CNC(=O)CCNC(=O)c1ccco1	none (no result: GPR7 antagonist)
CC(=O)c1ccccc1NC(=O)Cn1c(=O)cnc2ccccc21	none
O=C(Cc1csc(NC(=O)Nc2cccc(Cl)c2)n1)NCc1ccccn1	TAAR1 antagonist 64.7 (no result: GPR7 antagonist) | nonsel antag count 29.1 | TAAR1 ant conf inactive | Ga16 nonsel ag inactive | TAAR1 ag counter inactive
CC(C)(c1ccccc1)c1ccc(OCC(O)CNC2CCN(Cc3ccccc3)CC2)cc1 (stereo not given)	none
Cc1ccc(NC(=O)c2ccc(N3CCOCC3)c([N+](=O)[O-])c2)cc1S(=O)(=O)N1CCOCC1	TAAR1 antagonist 68 | nonsel antag count 42 | TAAR1 ant conf 60 | Ga16 nonsel ag 16 | TAAR1 ag counter inactive
CCN(CC(=O)Nc1ccccc1OC)C(=O)c1cc(-c2ccccc2)nn1-c1ccccc1	TAAR1 antagonist 61 (no result: GPR7 antagonist) | nonsel antag count inactive | TAAR1 ant conf inactive | Ga16 nonsel ag inactive | TAAR1 ag counter inactive
CC(C)CCNC(=O)c1cc(-c2cccs2)nc2ccccc12	TAAR1 antagonist 65.7 | nonsel antag count 28.8 | TAAR1 ant conf inactive | Ga16 nonsel ag inactive | TAAR1 ag counter inactive
COc1ccc(C(=O)NCC2OCCc3ccccc32)c(O)c1 (stereo not given)	none
COc1ccc(-c2cc(NC(=O)Cc3c[nH]c4ccccc34)ccc2Nc2cccnc2)c(OC)c1	TAAR1 antagonist 64.3 (no result: OX1R antag-1, GPR7 antagonist, CHO parental Ca, OX1R antag-2) | nonsel antag count 31.8 | TAAR1 ant conf 52.2 | Ga16 nonsel ag inactive | TAAR1 ag counter inactive
CC1(N=Cc2cc(Cl)ccc2O)COP(=O)(Nc2ccccc2)OC1 (stereo not given)	none (no result: OX1R antag-1, GPR7 antagonist, CHO parental Ca, OX1R antag-2)
COc1ccccc1NC(=O)Nc1nc(CC(=O)N2CCN(c3ccc(F)cc3)CC2)cs1	TAAR1 antagonist 72.3 (no result: GPR7 antagonist) | nonsel antag count 45.6 | TAAR1 ant conf 57.4 | Ga16 nonsel ag 12.9 | TAAR1 ag counter inactive
Nc1c(S(=O)(=O)c2cccs2)c2nc3ccccc3nc2n1/N=C/c1cccc(O)c1	TAAR1 antagonist 52 | nonsel antag count 33 | TAAR1 ant conf 52 | Ga16 nonsel ag inactive | TAAR1 ag counter inactive
CCCOc1ccccc1OCC(=O)Nc1ccc(S(=O)(=O)N2CCCC2)cc1	TAAR1 antagonist 65 (no result: GPR7 antagonist) | nonsel antag count inactive | TAAR1 ant conf inactive | Ga16 nonsel ag inactive | TAAR1 ag counter inactive
CCOC(=O)C1=C(COC(=O)c2ccc(C)c(S(=O)(=O)N3CCOCC3)c2)NC(=O)NC1C (stereo not given)	none (no result: OX1R antag-1, GPR7 antagonist, CHO parental Ca, OX1R antag-2)
CCn1cc(C(=O)Nc2ccc(Oc3cccnc3)cc2)c2ccccc21	none (no result: OX1R antag-1, GPR7 antagonist, CHO parental Ca, OX1R antag-2)
Cc1cccc(C(=O)NC(NCc2ccco2)C(Cl)(Cl)Cl)c1 (stereo not given)	none
Cc1ccc(NC(=O)CN(C)C(=O)c2cc(-c3cccs3)nn2-c2ccccc2)cc1	TAAR1 antagonist 55 (no result: GPR7 antagonist) | nonsel antag count 22 | TAAR1 ant conf inactive | Ga16 nonsel ag inactive | TAAR1 ag counter inactive
CC(C)[C@H](NC(=O)c1ccccc1Cl)C(=O)Nc1ccc(S(=O)(=O)Nc2nccs2)cc1	none (no result: GPR7 antagonist)
CCN(CC(=O)Nc1c(F)cccc1F)C(=O)c1cc(-c2cccs2)nn1-c1ccccc1	TAAR1 antagonist 72 (no result: GPR7 antagonist) | nonsel antag count 27 | TAAR1 ant conf inactive | Ga16 nonsel ag inactive | TAAR1 ag counter inactive
COc1ccc(NC2CCCN(C(=O)CCC3=NNC(=O)CC3)C2)cc1 (stereo not given)	none
O=C(CSc1ccc([N+](=O)[O-])cc1)NCC1CCCCC1	TAAR1 antagonist 105 | nonsel antag count inactive | TAAR1 ant conf inactive | Ga16 nonsel ag inactive | TAAR1 ag counter inactive
CC(C(=O)N1CCc2ccccc2C1)N(c1ccccc1)S(C)(=O)=O (stereo not given)	none
Cc1ccc(Cl)c(OC(=O)c2nn(C(C)C)c(=O)c3ccccc23)c1	none
COc1ccccc1N(C)S(=O)(=O)c1ccc(C(=O)NCc2ccc3c(c2)OCO3)cc1	TAAR1 antagonist 67 | nonsel antag count 31 | TAAR1 ant conf 53 | Ga16 nonsel ag inactive | TAAR1 ag counter inactive
CN(C)CC(O)COc1cccc(OCC(O)CN(C)C)c1 (stereo not given)	none
COc1ccc(CN2C[C@@H](CO)O[C@@H](n3cnc4c(NCc5cc(OC)c(OC)c(OC)c5)ncnc43)C2)cc1	none (no result: OX1R antag-1, GPR7 antagonist, CHO parental Ca, OX1R antag-2)
CCOCCCNc1nc(C(F)(F)F)nc2c1nnn2Cc1ccccc1Cl	none
O=c1c2ccccc2nc2oc3ccccc3n12	none
O=C1/C(=C/c2ccc(S(=O)(=O)O)cc2S(=O)(=O)O)CCc2ccccc21	none (no result: OX1R antag-1, GPR7 antagonist, CHO parental Ca, OX1R antag-2)

Assay outcomes from PubChem.
